ChEMBL document CHEMBL1773072, “Diosgenin, a plant-derived sapogenin, exhibits antiviral activity in vitro against hepatitis C virus” (J Nat Prod, 2011)
Calls of active or inactive are those of the source. The rule behind the calls is not given here.

Assays:
Huh-7 = assay: Cytotoxicity against Hepatitis C virus JFH-1 infected human HuH7 cells; type: cell-based
[1] = Cytotoxicity against Hepatitis C virus infected human Ava5 cells assessed as cell viability after 5 days by MTS assay in presence of IFN-alpha; type: cell-based; conditions: ava5, 120 h
[2] = Cytotoxicity against Hepatitis C virus infected human Ava5 cells assessed as cell viability after 5 days by MTS assay; type: cell-based; conditions: ava5, 120 h
Summary of the method: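 Cells seeded, incubated overnight at 37 °C, 5% CO2, then medium replaced with compound-containing medium across a concentration range for five days. Viability by MTS colorimetric read at 490 nm after 2 h reagent incubation; ethanol as solvent control. Means ± SD.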

Hepatitis C virus [3] = assay: Antiviral activity against Hepatitis C virus JFH-1 infected in human Huh7 cells expressing G(delta4AB)SEAP reporter gene assessed as decreased NS3 protein level at 20 uM after 8 days by Western blotting; type: functional, organism-based; conditions: Hepacivirus hominis, Huh-7
Summary of the method: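 Huh7-EG(Δ4B5A)SEAP cells seeded 5×10^4/well, incubated overnight, then infected with HCV JFH-1 (genotype 2a) at MOI 0.02 for 6 h. Unbound virus removed by medium replacement, then compound at 20 μM in basal medium for 7 days. Intracellular NS3 in lysates detected by Western blot.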

Hepatitis C virus [4] = assay: Antiviral activity against Hepatitis C virus infected in human Ava5 cells assessed as decreased NS3 protein level at 5 uM after 72 hrs by Western blotting in presence of IFN-alpha; type: functional, organism-based; conditions: Hepacivirus hominis
Summary of the method: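 Ava5 replicon cells given compound (5 μM) or IFN-α (5, 10, 50 IU/mL), alone and combined, for 72 h. BILN 2061 served as NS3/4A inhibitor positive control. Washed cells stored at -80 °C, then lysates Western blotted for NS3 with β-actin as internal standard.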

Hepatitis C virus [5] = assay: Antiviral activity against Hepatitis C virus infected in human Ava5 cells assessed as decreased NS3 protein level at 5 uM after 72 hrs by Western blotting; type: functional, organism-based; conditions: Hepacivirus hominis
Summary of the method: (§1)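 Ava5 subgenomic replicon cells (Huh7-derived, HCV genotype 1b NS3–NS5B, neo) are kept in DMEM/10% FBS at 37 °C, 5% CO2 and exposed to compound for 72 h. Cells are washed in PBS and lysed in Tris/NaCl/1% Triton X-100. Lysates are clarified and run on 10% SDS-PAGE, then immunoblotted with anti-NS3; β-actin is the loading control.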

[6] = molecular target: Signal transducer and activator of transcription 3 (Homo sapiens) (UniProt P40763); assay: Effect on STAT3 protein production in human Ava5 cells after 72 hrs by Western blotting; type: cell-based
Signal transducer and activator of transcription 3 (Homo sapiens), sequence (P40763 whole entry): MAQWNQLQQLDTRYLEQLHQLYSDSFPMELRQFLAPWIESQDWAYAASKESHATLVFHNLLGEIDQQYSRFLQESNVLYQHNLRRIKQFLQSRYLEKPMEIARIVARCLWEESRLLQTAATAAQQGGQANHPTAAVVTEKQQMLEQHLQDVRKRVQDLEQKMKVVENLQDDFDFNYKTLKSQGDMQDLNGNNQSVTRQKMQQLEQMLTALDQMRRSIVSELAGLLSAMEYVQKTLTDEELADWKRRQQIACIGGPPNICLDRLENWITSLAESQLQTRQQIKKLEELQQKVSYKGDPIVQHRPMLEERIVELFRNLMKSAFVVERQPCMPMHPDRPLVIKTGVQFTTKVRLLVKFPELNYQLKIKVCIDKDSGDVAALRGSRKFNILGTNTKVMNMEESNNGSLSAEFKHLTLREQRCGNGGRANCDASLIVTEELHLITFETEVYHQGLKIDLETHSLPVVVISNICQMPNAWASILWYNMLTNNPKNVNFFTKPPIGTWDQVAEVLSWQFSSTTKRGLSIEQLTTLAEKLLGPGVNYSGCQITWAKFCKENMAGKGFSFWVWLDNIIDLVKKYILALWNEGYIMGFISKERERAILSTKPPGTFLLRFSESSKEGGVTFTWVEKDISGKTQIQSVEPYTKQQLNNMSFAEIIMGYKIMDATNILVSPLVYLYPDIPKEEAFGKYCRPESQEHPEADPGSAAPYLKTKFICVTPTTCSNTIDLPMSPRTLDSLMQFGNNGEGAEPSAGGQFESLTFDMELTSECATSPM
Summary of the method: (§2)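 Ava5 cells incubated with a concentration series for 72 h. Whole-cell extracts were Western blotted with antibodies to STAT3 phosphorylated at Tyr705 and to total STAT3, with β-actin as loading control.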

Hepatitis C virus [7] = assay: Antiviral activity against Hepatitis C virus infected in human Ava5 cells expressing EG(delta4AB)SEAP reporter gene assessed as decreased NS3 protein level after 72 hrs by Western blotting; type: functional, organism-based; conditions: Hepacivirus hominis; summary of the method: as §1
Hepatitis C virus [8] = assay: Antiviral activity against Hepatitis C virus infected in human Ava5 cells expressing EG(delta4AB)SEAP reporter gene assessed as decreased viral RNA level after 72 hrs by RTqPCR analysis; type: functional, organism-based; conditions: Hepacivirus hominis
Summary of the method: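 Ava5 cells seeded 1.5×10^5/well, incubated overnight, treated with a concentration series for 72 h. Total RNA TRIzol-extracted; HCV genotype 1b RNA quantified by SYBR Green RT-qPCR. Levels expressed relative to untreated cells (100%); triplicate, means ± SD.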

Hepatitis C virus [9] = assay: Antiviral activity against Hepatitis C virus infected in human Ava5 cells expressing EG(delta4AB)SEAP reporter gene assessed as decreased viral replication measured as SEAP activity by Phospha-Light assay; type: functional, organism-based, Hepacivirus hominis
Summary of the method: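 Ava5-EG(Δ4AB)SEAP reporter cells seeded 6×10^3/well, after 24 h dosed with a concentration series. At 48 h medium replaced with fresh medium at same concentrations, incubated 24 h more. Secreted alkaline phosphatase in medium measured by chemiluminescent kit. EC50 from dose–response; three replicate wells, means ± SD.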

[10] = molecular target: Signal transducer and activator of transcription 3 (Homo sapiens) (UniProt P40763); assay: Inhibition of STAT3 phosphorylation at Tyr 705 in human Ava5 cells after 72 hrs by Western blotting; type: cell-based; summary of the method: as §2
Hepatitis C virus [11] = assay: Antiviral activity against Hepatitis C virus infected in human Ava5 cells assessed as decreased NS3 protein level at […] after 72 hrs by Western blotting; type: functional, organism-based; conditions: Hepacivirus hominis; summary of the method: as §1

Activity [6]	EC50 (Hepatitis C virus [9])	inhibition [10]	SMILES	Activity (Huh-7)	Activity [1]	Activity [2]	Activity (Hepatitis C virus [3])	Activity (Hepatitis C virus [4])	Activity (Hepatitis C virus [5])	Activity (Hepatitis C virus [7])	Activity (Hepatitis C virus [8])	Activity (Hepatitis C virus [9]; Hepacivirus hominis)	Activity (Hepatitis C virus [11])
inactive	3.8 µM	Dose-dependent effect	C[C@@H]1CC[C@@]2(OC1)O[C@H]1C[C@H]3[C@@H]4CC=C5C[C@@H](O)CC[C@]5(C)[C@H]4CC[C@]3(C)[C@H]1[C@@H]2C [DISOGENIN]	Non-toxic	Non-toxic	Non-toxic	Active	Active	Active	Dose-dependent effect	Dose-dependent effect	Dose-dependent effect	
			COc1ccc2c(O[C@@H]3C[C@H]4C(=O)N[C@]5(C(=O)O)C[C@H]5/C=C\CCCCC[C@H](NC(=O)OC5CCCC5)C(=O)N4C3)cc(-c3csc(NC(C)C)n3)nc2c1										Active
